# Assay results reported in ChEMBL document CHEMBL2384980, “Development of cell-active non-peptidyl inhibitors of cysteine cathepsins” (Bioorg Med Chem, 2013).
# Calls of active or inactive are those of the source. The rule behind the calls is not given here.
# How the values were obtained:
# Cathepsin B [1] = molecular target: T1, Cathepsin B (Homo sapiens, UniProt P07858); experiment: Time dependent inhibition of human liver cathepsin B using Z-RR-para-nitroanilide as substrate at 500 uM
# In short: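 Screening: human liver cathepsin B (175 nM) activated in 100 mM sodium phosphate pH 6.0, 5 mM DTT, 1 mM EDTA, incubated with 500 µM inhibitor (5% DMSO) at 30 °C for 10 min; aliquot diluted 17.5-fold into 3 mM Z-RR-pNA, residual activity from initial rates at 405 nm.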
# Cathepsin B [2] = molecular target: T1, Cathepsin B; experiment: Inhibition of human liver cathepsin B
# In short: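 Human liver cathepsin B (175 nM final) activated 10 min in 100 mM sodium phosphate pH 6.0 with 5 mM DTT, 1 mM Na2EDTA, then incubated with inhibitor (5% DMSO) at 30 °C under pseudo-first-order conditions. Aliquots diluted 17.5-fold into 3 mM Z-RR-pNA; initial rates read at 405 nm. Screening used 500 µM inhibitor with residual activity after 10 min.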
# MDA-MB-231 [3] = experiment: Inhibition of cathepsin in human MDA-MB-231 cells assessed as decrease in cell migratory behavior after 6 hrs by microscopic analysis; type: cell-based
# In short: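 MDA-MB-231 cells plated as concentric circles through a sedimentation manifold on BSA-coated glass slide; after manifold removal, treated with 0.05% DMSO or inhibitor (10 and 20 µM) for 6 h at 37 °C. Images at t0 and t6; motility taken as change in total area (µm2), mean ± S.D. of triplicates.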
# [4] = molecular target: Cathepsin S (Homo sapiens) (UniProt P25774); experiment: Inhibition of cathepsin S in human MDA-MB-231 cells assessed as increase in E-cadherin levels at 1 to 5 uM after 30 mins by Western blotting analysis; type: cell-based
# Cathepsin B [5] = molecular target: T1, Cathepsin B; experiment: Inhibition of cathepsin B in human MDA-MB-231 cells assessed as increase in E-cadherin levels at 1 to 5 uM after 30 mins by Western blotting analysis; type: cell-based
# MDA-MB-231 [6] = experiment: Inhibition of cathepsin in human MDA-MB-231 cells assessed as change in cellular morphology at 20 uM by microscopic analysis; type: cell-based
# [7] = molecular target: Cathepsin S (Homo sapiens) (UniProt P25774); experiment: Inhibition of cathepsin S in human MDA-MB-231 cells assessed as increase in E-cadherin levels after 20 mins by immunofluorescence assay; type: cell-based
# In short: (§1)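 MDA-MB-231 cells (IMDM, 10% FBS, 37 °C, 5% CO2) on glass coverslips 24 h, treated 20 min at 37 °C with vehicle (0.1% DMSO) or inhibitor. Fixed in 3.7% PFA, permeabilized, blocked, mouse anti-E-cadherin (1:100) overnight at 4 °C, then Alexa 594 secondary, Hoechst nuclei. Mean peripheral fluorescence intensity, 28 cells per condition, three independent experiments.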
# Cathepsin B [8] = molecular target: T1, Cathepsin B; experiment: Inhibition of cathepsin B in human MDA-MB-231 cells assessed as increase in E-cadherin levels after 20 mins by immunofluorescence assay; type: cell-based; in short: as §1
# Cathepsin B [9] = molecular target: T1, Cathepsin B; experiment: Inhibition of cathepsin B in human MDA-MB-231 cells using Z-RR-AMC as substrate preincubated for 20 mins prior to substrate addition measured after 10 mins by confocal microscopic analysis; type: cell-based
# In short: (§2)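 Live-cell confocal imaging of MDA-MB-231 cells on poly-D-lysine glass dishes in phenol-red-free medium with 15 mM HEPES plus Oxyrase/10 mM lactate. Cells treated with 0.1% DMSO or inhibitor 20 min at 37 °C, then Z-RR-AMC (25 µM final) for 10 min. […]; average whole-cell fluorescence, 8-10 cells per experiment, three independent experiments.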
# [10] = Half life of the compound at 2.5 mM at pH 7.4 by NMR spectrophotometric analysis; type: physicochemical
# In short: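 Hydrolytic stability by NMR: stock in deuterated DMSO added to deuterated phosphate buffer, pH 7.4 (D2O), final 2.5 mM, pseudo-first order. Spectra recorded at intervals; integrations of starting and final species compared, data fitted to single exponential decay, t1/2 = 0.693/k.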
# Cathepsin B [11] = molecular target: T1, Cathepsin B; experiment: Inhibition of cathepsin B in human MDA-MB-231 cells using Z-RR-AMC as substrate at 20 uM preincubated for 20 mins prior to substrate addition measured after 10 mins by confocal microscopic analysis; type: cell-based; in short: as §2
# [12] = molecular target: T2, Tyrosine-protein phosphatase non-receptor type 1 (Homo sapiens) (UniProt P18031); experiment: Inhibition of human PTP1B
# T2 sequence (whole entry): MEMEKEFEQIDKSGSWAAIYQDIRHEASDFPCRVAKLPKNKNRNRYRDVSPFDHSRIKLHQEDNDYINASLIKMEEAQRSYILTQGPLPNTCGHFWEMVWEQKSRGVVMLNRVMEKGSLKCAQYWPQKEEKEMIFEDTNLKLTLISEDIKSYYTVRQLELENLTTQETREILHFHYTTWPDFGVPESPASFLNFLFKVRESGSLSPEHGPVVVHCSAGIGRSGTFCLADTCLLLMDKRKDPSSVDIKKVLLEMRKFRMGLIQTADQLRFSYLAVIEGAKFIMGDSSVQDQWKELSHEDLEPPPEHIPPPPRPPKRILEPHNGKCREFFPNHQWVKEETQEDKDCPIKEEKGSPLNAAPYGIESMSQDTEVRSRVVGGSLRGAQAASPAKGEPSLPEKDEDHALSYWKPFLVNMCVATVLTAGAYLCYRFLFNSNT
# Trypsin (Homo sapiens) = Trypsin (Homo sapiens) (UniProt P07477+P07478+P35030); experiment: Inhibition of trypsin (unknown origin) using N-alpha-benzoyl-DL-arginine-p-nitroanilide as substrate; type: protein assay
# In short: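 Trypsin freshly prepared in 1 mM HCl, pre-activated (190–200 U/µl final), inhibitor added; aliquots at intervals into 67 mM sodium phosphate with 3 mM BAPNA, initial rate at 410 nm. Time-dependent inhibition examined up to 1 mM over 1 h.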
# [13] = molecular target: T3, Cathepsin G (Homo sapiens) (UniProt P08311); experiment: Inhibition of human cathepsin G using Suc-AAPF-pNA as substrate
# T3 sequence (whole entry): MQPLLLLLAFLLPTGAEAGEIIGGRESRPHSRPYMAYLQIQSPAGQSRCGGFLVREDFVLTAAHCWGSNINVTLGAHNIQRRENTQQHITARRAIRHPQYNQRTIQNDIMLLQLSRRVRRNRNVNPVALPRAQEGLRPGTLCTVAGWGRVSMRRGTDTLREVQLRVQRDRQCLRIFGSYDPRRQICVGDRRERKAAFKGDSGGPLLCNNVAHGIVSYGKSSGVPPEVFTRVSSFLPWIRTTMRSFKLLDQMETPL
# In short: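 Human cathepsin G (7.66 nM final) activated 15 min in 20 mM Tris-HCl pH 7.4, 500 mM NaCl; inhibitor added, aliquots at intervals into buffer with 3.4 mM Suc-AAPF-pNA. Time-dependent inhibition examined up to 1 mM over 1 h.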
# [14] = molecular target: Cathepsin D (Homo sapiens) (UniProt P07339); experiment: Inhibition of human cathepsin D using Mca-Gly-Lys-Pro-Ile-Leu-Phe-Phe-Arg-Leu-Lys(Dnp)-D-Arg-NH2 as substrate
# [15] = molecular target: Cathepsin S (Homo sapiens) (UniProt P25774); experiment: Inhibition of human cathepsin S using Z-VVR-AMC as substrate
# In short: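 Human cathepsin S (134.6 nM final) activated 10 min in 100 mM potassium phosphate pH 6.5, 5 mM DTT, 5 mM EDTA; inactivated with inhibitor at 75 µM. Aliquots at intervals into buffer (8% DMSO) with 250 µM Z-VVR-AMC, Ex/Em 365/440 nm. Second-order constant = kobs/[I].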
# [16] = molecular target: T4, Cathepsin F (Homo sapiens) (UniProt Q9UBX1); experiment: Inhibition of human cathepsin F using Z-FR-AMC as substrate
# T4 sequence (whole entry): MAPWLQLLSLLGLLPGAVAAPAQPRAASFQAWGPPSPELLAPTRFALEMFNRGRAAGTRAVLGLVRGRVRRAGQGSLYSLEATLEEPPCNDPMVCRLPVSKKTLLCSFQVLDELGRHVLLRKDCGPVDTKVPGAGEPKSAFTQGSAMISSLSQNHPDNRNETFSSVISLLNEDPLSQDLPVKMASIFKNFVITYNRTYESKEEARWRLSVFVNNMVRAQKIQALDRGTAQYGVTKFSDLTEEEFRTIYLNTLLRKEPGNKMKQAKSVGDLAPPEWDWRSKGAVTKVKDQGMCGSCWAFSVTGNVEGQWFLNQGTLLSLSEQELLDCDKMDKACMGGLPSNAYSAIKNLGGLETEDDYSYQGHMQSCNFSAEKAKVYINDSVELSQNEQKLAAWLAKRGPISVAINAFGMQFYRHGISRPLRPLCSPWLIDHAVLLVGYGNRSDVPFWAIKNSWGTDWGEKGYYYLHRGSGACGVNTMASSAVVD
# In short: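 Human cathepsin F (10.8 nM final) activated 10 min at 25 °C in 50 mM potassium phosphate pH 6.5, 2.5 mM DTT, 2.5 mM EDTA, 1.0 mg/ml BSA; inhibitor added, aliquots at intervals into assay with 3 µM Z-FR-AMC at 25 °C. Second-order constant = kobs divided by inhibitor concentration.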
# Cathepsin B [17] = molecular target: T1, Cathepsin B; experiment: Inhibition of human liver cathepsin B using Z-RR-para-nitroanilide as substrate
# In short: (§3)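 Human liver cathepsin B (175 nM final) activated 10 min in 100 mM sodium phosphate pH 6.0, 5 mM DTT, 1 mM EDTA; inhibitor added (5% DMSO, pseudo-first order) at 30 °C. Aliquots diluted 17.5-fold into assay with 3 mM Z-RR-pNA; initial rates at 405 nm give residual activity over time.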
# Cathepsin B [18] = molecular target: T1, Cathepsin B; experiment: Inhibition of human liver cathepsin B in presence of azide ion
# Cathepsin B [19] = molecular target: T1, Cathepsin B; experiment: Irreversible inhibition of human liver cathepsin B after 10 mins by mass spectrophotometric analysis
# In short: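 Activated cathepsin B incubated with inhibitor (800 µM) or 5% DMSO control for 10 min under kinetic-study conditions; samples mixed 1:9 with saturated α-cyano-4-hydroxycinnamic acid and analysed by MALDI mass spectrometry, positive linear mode.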
# Cathepsin B [20] = molecular target: T1, Cathepsin B; experiment: Inhibition of human liver cathepsin B using Z-RR-para-nitroanilide as substrate assessed as first-order inactivation rate constant by Kitz-Wilson plot analysis
# In short: (§4)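 Cathepsin B (175 nM, pH 6.0 phosphate, DTT/EDTA, 30 °C, 5% DMSO) inactivated at 25, 50, 75, 100 and 150 µM inhibitor; residual activity with 3 mM Z-RR-pNA at intervals. kobs from single-exponential fit of activity vs time at each concentration; Ki and ki from Kitz–Wilson analysis.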
# Cathepsin B [21] = molecular target: T1, Cathepsin B; experiment: Inhibition of human liver cathepsin B using Z-RR-para-nitroanilide as substrate assessed as reversible equilibrium binding constant by Kitz-Wilson plot analysis; in short: as §4
# Cathepsin B [22] = molecular target: T1, Cathepsin B; experiment: Inhibition of human liver cathepsin B using Z-RR-para-nitroanilide as substrate in presence of leupeptin
# In short: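 Active-site protection: cathepsin B inactivation (175 nM, pH 6.0 phosphate buffer with DTT/EDTA, 30 °C, 5% DMSO) run in presence of leupeptin (40 nM); residual activity measured with 3 mM Z-RR-pNA at 405 nm.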
# Cathepsin B [23] = molecular target: T1, Cathepsin B; experiment: Irreversible inhibition of human liver cathepsin B using Z-RR-para-nitroanilide as substrate measured after dilution of compound-inactivated enzyme complex
# Cathepsin B [24] = molecular target: T1, Cathepsin B; experiment: Time dependent inhibition of human liver cathepsin B using Z-RR-para-nitroanilide as substrate; in short: as §3
# Homo sapiens [25] = species on record: Homo sapiens; experiment: Selectivity ratio of Kinact for human liver cathepsin B to Kinact for human cathepsin D
# Homo sapiens [26] = species on record: Homo sapiens; experiment: Selectivity ratio of Kinact for human liver cathepsin B to Kinact for human cathepsin S
# Homo sapiens [27] = species on record: Homo sapiens; experiment: Selectivity ratio of Kinact for human liver cathepsin B to Kinact for human cathepsin F
# Cathepsin S (Homo sapiens), sequence (P25774 115-331 limits assumed): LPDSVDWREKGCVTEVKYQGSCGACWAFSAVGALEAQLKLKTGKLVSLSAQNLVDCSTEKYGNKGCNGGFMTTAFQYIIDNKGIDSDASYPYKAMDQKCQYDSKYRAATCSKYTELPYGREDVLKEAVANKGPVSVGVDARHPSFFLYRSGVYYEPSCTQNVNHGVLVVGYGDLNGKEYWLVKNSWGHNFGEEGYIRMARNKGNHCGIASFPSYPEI
# Cathepsin D (Homo sapiens), sequence (P07339 65-162 limits assumed): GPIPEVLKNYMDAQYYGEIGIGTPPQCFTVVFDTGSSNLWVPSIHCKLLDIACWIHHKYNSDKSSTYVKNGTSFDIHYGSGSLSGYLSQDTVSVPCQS
# Cathepsin D (Homo sapiens), sequence (P07339 169-412 limits assumed): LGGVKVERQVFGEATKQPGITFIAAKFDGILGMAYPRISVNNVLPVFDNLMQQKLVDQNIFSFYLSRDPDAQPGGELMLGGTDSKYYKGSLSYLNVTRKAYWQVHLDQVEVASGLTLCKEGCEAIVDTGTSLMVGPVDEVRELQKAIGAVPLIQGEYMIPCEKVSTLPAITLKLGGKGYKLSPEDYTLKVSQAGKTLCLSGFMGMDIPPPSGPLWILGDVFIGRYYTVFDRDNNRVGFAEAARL
structure (smiles),measurement,setting,value
O=S(=O)(c1ccccc1)C1OC1c1ccc(F)cc1 (stereo not given),inhibition,Cathepsin B [1],inactive
Cc1ccc(C)c(S(=O)(=O)C2CO2)c1 (stereo not given),inhibition,Cathepsin B [1],42%
COc1ccc(OC)c(S(=O)(=O)C2CO2)c1 (stereo not given),inhibition,Cathepsin B [1],25%
O=S(=O)(c1cc(Cl)cc(Cl)c1)C1CO1 (stereo not given),inhibition,Cathepsin B [1],50%
O=S(=O)(CC1CO1)c1ccccc1 (stereo not given),inhibition,Cathepsin B [1],inactive
COc1cccc(S(=O)(=O)C2CO2)c1 (stereo not given),inhibition,Cathepsin B [1],35%
O=S(=O)(CC1CS1)c1ccccc1 (stereo not given),inhibition,Cathepsin B [1],inactive
CC(=O)N[C@@H](CC(C)C)C(=O)N[C@@H](CC(C)C)C(=O)N[C@H](C=O)CCCNC(=N)N [LEUPEPTIN],Ki,Cathepsin B [2],0.005 µM
O=S(=O)(c1ccc(Cl)cc1)C1CO1 (stereo not given),inhibition,Cathepsin B [1],44%
O=S(=O)(c1ccc2ccccc2c1)C1CO1 (stereo not given),inhibition,Cathepsin B [1],18%
O=S(=O)(c1ccc(OC(F)(F)F)cc1)C1CO1 (stereo not given),inhibition,Cathepsin B [1],30%
Cc1cccc(S(=O)(=O)C2CO2)c1 (stereo not given),inhibition,Cathepsin B [1],40%
CCc1ccccc1S(=O)(=O)C1CO1 (stereo not given),inhibition,MDA-MB-231 [3],Dose-dependent effect
same,inhibition,[4],Active
same,inhibition,Cathepsin B [5],Active
same,inhibition,MDA-MB-231 [6],Active
same,inhibition,[7],Dose-dependent effect
same,inhibition,Cathepsin B [8],Dose-dependent effect
same,inhibition,Cathepsin B [9],Dose-dependent effect
same,half-life at 2500 µM,[10],3.6 h
same,inhibition,Cathepsin B [11],Active
same,inhibition,[12],inactive
same,inhibition,Trypsin (Homo sapiens),inactive
same,inhibition,[13],inactive
same,Kinact,[14],1.08 M⁻¹ s⁻¹
same,Kinact,[15],19.9 M⁻¹ s⁻¹
same,Kinact,[16],21.7 M⁻¹ s⁻¹
same,Kinact,Cathepsin B [17],40.7 M⁻¹ s⁻¹
same,inhibition,Cathepsin B [18],Active
same,inhibition,Cathepsin B [19],Active
same,Kinact,Cathepsin B [20],0.21 min⁻¹
same,Ki,Cathepsin B [21],86 µM
same,inhibition,Cathepsin B [22],inactive
same,inhibition,Cathepsin B [23],Active
same,inhibition,Cathepsin B [24],Active
same,inhibition,Cathepsin B [1],> 98%
same,Selectivity ratio,Homo sapiens [25],38
same,Selectivity ratio,Homo sapiens [26],1.9
same,Selectivity ratio,Homo sapiens [27],1.9
CCCC1OC1S(=O)(=O)c1ccccc1 (stereo not given),inhibition,Cathepsin B [1],inactive
